Laboratory results published in ChEMBL document CHEMBL2375228, “4-Bromo-2-(piperidin-1-yl)thiazol-5-yl-phenyl methanone (12b) inhibits Na+/K(+)-ATPase and Ras oncogene activity in cancer cells” (Eur J Med Chem, 2013).
The source made the active and inactive calls. The calls are words filed in the database; no cut-off is given here.

Legend:
[1] = tested on: SK-MEL-28; assay: Ratio of perillyl alcohol IC50 to compound IC50 for human SK-MEL-28 cells; format: functional
[2] = species: Cavia porcellus; assay: Inhibition of guinea pig kidney Na+/K+-ATPase at 1 mM preincubated for 10 mins measured after 30 mins relative to control
[3] = species: Cavia porcellus; assay: Inhibition of ouabain-insensitive Mg++ATPase in guinea pig kidney homogenate at 0.1 to 1mM; format: tissue-based
Outline: (§1)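 Brain and kidney homogenates in 110 mM NaCl, 20 mM KCl, 5 mM MgCl2, 50 mM Tris-HCl pH 7.6 with 5 mM ATP; 10 min preincubation at 37 °C, 30 min reaction. Ouabain-insensitive Mg++ATPase activity measured with 3.6 mM ouabain across 0.1–1.0 mM compound.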

[4] = tested on: Hs 683; assay: Inhibition of RAS oncogene activity in human Hs683 cells 40 uM after 30 seconds by ELISA relative to POH; format: cell-based
[5] = tested on: Hs 683; assay: Inhibition of RAS oncogene activity in human Hs683 cells at 40 uM after 30 seconds by ELISA relative to control; format: cell-based
Outline: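 Hs683 glioma cells exposed 30 s at 40 µM, lysed on ice for 15 min, 100 µg protein used. Active Ras captured on GST-Raf-RBD glutathione plate, detected with H-Ras primary and HRP secondary antibodies, read by chemiluminescence. Compared with untreated cells.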

[6] = species: Cavia porcellus; assay: Inhibition of guinea pig brain Na+/K+-ATPase-mediated K+-activated-p-nitrophenylphosphatase activity
Outline: (§2)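 Purified guinea pig brain or kidney Na+/K+-ATPase preparations; K+-activated p-nitrophenylphosphatase activity = total activity minus basal activity, with basal measured by replacing KCl with 1 mM ouabain. Mean ± SEM of 3 experiments.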

[7] = tested on: Hs 683; assay: Selectivity index for NMRI mouse astrocytes over human Hs683 cells
[8] = species: Cavia porcellus; assay: Non competitive inhibition of guinea pig kidney Na+/K+-ATPase by double reciprocal plot analysis in presence of Na+
[9] = Chemical stability of the compound in water after 72 hrs by mass spectroscopic analysis; format: physicochemical; conditions: buffer
Outline: (§3)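 5 mM DMSO stock diluted 100-fold in water or RPMI and held at 37 °C for 72 h. Samples infused into ESI-QTOF MS (positive mode, scan 110–950 m/z) with FA 0.2%-MeOH 50:50 as solvent.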

[10] = Inhibition of guinea pig brain Na+/K+-ATPase alpha2 preincubated for 10 mins measured after 30 mins; set-up: species or system Cavia porcellus
[11] = tested on: PC-3; assay: Cytotoxicity against human PC3 cells after 72 hrs by MTT assay; format: functional, cell-based; conditions: PC-3, 72 h
Outline: (§4)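 Cells grown in RPMI with 10% heat-inactivated fetal calf serum and exposed to compound for 72 h. Overall growth read by MTT colorimetric assay; IC50 derived from it. Six replicates per condition.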

[12] = species: Cavia porcellus; assay: Inhibition of guinea pig brain Na+/K+-ATPase at 1 mM preincubated for 10 mins measured after 30 mins relative to control
[13] = tested on: A549; assay: Cytotoxicity against human A549 cells after 72 hrs by MTT assay; format: functional, cell-based; conditions: A549, 72 h; outline: as §4
[14] = Selectivity index for human U373 cells over NMRI mouse astrocytes; set-up: species or system U-373MG ATCC
[15] = species: Cavia porcellus; assay: Inhibition of ouabain-insensitive Mg++ATPase in guinea pig brain homogenate at 0.1 to 1mM; format: tissue-based; outline: as §1
[16] = species: Cavia porcellus; assay: Non competitive inhibition of guinea pig brain Na+/K+-ATPase by double reciprocal plot analysis in presence of K+; format: tissue-based
[17] = species: Cavia porcellus; assay: Uncompetitive inhibition of purified guinea pig kidney Na+/K+-ATPase by double reciprocal plot analysis in presence of ATP
[18] = tested on: A549; assay: Ratio of perillyl alcohol IC50 to compound IC50 for human A549 cells; format: functional
[19] = Growth inhibition of NMRI mouse astrocytes after 72 hrs by MTT assay; format: cell-based; conditions: Astrocyte
[20] = tested on: Hs 683; assay: Ratio of perillyl alcohol IC50 to compound IC50 for human Hs683 cells; format: functional
[21] = Inhibition of guinea pig kidney Na+/K+-ATPase alpha1 preincubated for 10 mins measured after 30 mins; set-up: species or system Cavia porcellus
[22] = tested on: MCF7; assay: Cytotoxicity against human MCF7 cells after 72 hrs by MTT assay; format: functional, cell-based; conditions: MCF7, 72 h; outline: as §4
[23] = Inhibition of guinea pig brain Na+/K+-ATPase alpha3 preincubated for 10 mins measured after 30 mins; set-up: species or system Cavia porcellus
[24] = species: Cavia porcellus; assay: Inhibition of guinea pig kidney Na+/K+-ATPase-mediated K+-activated-p-nitrophenylphosphatase activity; outline: as §2
[25] = tested on: PC-3; assay: Ratio of perillyl alcohol IC50 to compound IC50 for human PC3 cells; format: functional
[26] = Chemical stability of the compound in RPMI culture medium after 72 hrs by mass spectroscopic analysis; format: physicochemical; outline: as §3
[27] = species: Cavia porcellus; assay: Uncompetitive inhibition of purified guinea pig brain Na+/K+-ATPase by double reciprocal plot analysis in presence of ATP; format: tissue-based
[28] = Ratio of perillyl alcohol IC50 to compound IC50 for human U373 cells; format: functional, U-373MG ATCC
[29] = tested on: Hs 683; assay: Cytostatic activity against human Hs683 cells at 40 uM after 48 to 72 hrs by videomicroscopic analysis relative to control; format: functional
Outline: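 Hs683 glioma cells, untreated or at 40 µM, filmed by computer-assisted phase-contrast videomicroscopy over 72 h, one image every 4 min (1080 images), in triplicate. Growth rate = cell count in last image / first image. GGR index = treated ratio / control ratio.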

[30] = tested on: SK-MEL-28; assay: Cytotoxicity against human SK-MEL-28 cells after 72 hrs by MTT assay; format: functional, cell-based; conditions: SK-MEL-28, 72 h; outline: as §4
[31] = Cytotoxicity against human Hs683 cells after 72 hrs by MTT assay; format: functional, cell-based; conditions: Hs 683, 72 h; outline: as §4
[32] = species: Cavia porcellus; assay: Inhibition of guinea pig kidney Na+/K+-ATPase alpha1 preincubated for 10 mins measured after 30 mins relative to POH
[33] = Inhibition of Na+/K+-ATPase in guinea pig whole brain homogenate preincubated for 10 mins measured after 30 mins; format: tissue-based, Cavia porcellus
[34] = species: Cavia porcellus; assay: Non competitive inhibition of guinea pig kidney Na+/K+-ATPase by double reciprocal plot analysis in presence of K+
[35] = tested on: MCF7; assay: Ratio of perillyl alcohol IC50 to compound IC50 for human MCF7 cells; format: functional
[36] = species: Cavia porcellus; assay: Non competitive inhibition of guinea pig brain Na+/K+-ATPase by double reciprocal plot analysis in presence of Na+; format: tissue-based
[37] = Cytotoxicity against human U373 cells after 72 hrs by MTT assay; format: functional, cell-based, U-373MG ATCC; conditions: U373 MG; outline: as §4
[38] = Growth inhibition of NMRI mouse astrocytes at 30 to 300 uM after 72 hrs by MTT assay; format: cell-based, Astrocyte; conditions: read-out: GI
Outline: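 Mouse astrocyte primocultures were plated in uncoated T25 flasks for 72 h, medium was changed and cells grown to confluence. Tested at 0, 30, 60 and 300 µM by MTT colorimetric assay.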

[39] = Inhibition of Na+/K+-ATPase in guinea pig kidney homogenate preincubated for 10 mins measured after 30 mins; format: tissue-based, Cavia porcellus

With `O=C(c1ccccc1)c1sc(N2CCCCC2)nc1Br` the “Ratio IC50” value [1] was 10, the inhibition [2] was over 50% and the inhibition [3] was “inactive”. For the same compound, the Ratio [4] was 40, the inhibition [5] was over 50% and the inhibition [6] was “Active”. The “Selectivity Index” value [7] was over 5, the inhibition [8] was “Active” and the Stability [9] was “Unstable”. The IC50 [10] was 250 µM, the IC50 [11] was 62 µM and the inhibition [12] was over 50%. The IC50 [13] was 48 µM, the “Selectivity Index” value [14] was over 5 and the inhibition [15] was “inactive”. For the same compound, the inhibition [16] was “Active”, the inhibition [17] was “Active” and the “Ratio IC50” value [18] was 10. The IC50 [19] was over 300 µM, the “Ratio IC50” value [20] was 10 and the IC50 [21] was 550 µM. The IC50 [22] was 35 µM, the IC50 [23] was 250 µM and the inhibition [24] was “inactive”. For the same compound, the “Ratio IC50” value [25] was 10, the Stability [26] was “Unstable” and the inhibition [27] was “Active”. The “Ratio IC50” value [28] was 10, the Activity [29] was 40% and the IC50 [30] was 91 µM. For the same compound, the IC50 [31] was 38 µM, the Ratio [32] was 3 and the IC50 [33] was 350 µM. For the same compound, the inhibition [34] was “Active”, the “Ratio IC50” value [35] was 10 and the inhibition [36] was “Active”. For the same compound, the IC50 [37] was 78 µM, the inhibition at 72 h, up to 300 µM [38] was under 50% and the IC50 [39] was 550 µM.
